Experimental data from different studies.
CDK15: Cyclin-dependent kinase 15 (CDK15, Homo sapiens, UniProt Q96Q40)
WNK1: Serine/threonine-protein kinase WNK1 (WNK1, Homo sapiens, UniProt Q9H4A3)
MALT1: Mucosa-associated lymphoid tissue lymphoma translocation protein 1 (MALT1, Homo sapiens, UniProt Q9UDY8)

O=[N+]([O-])c1cccc2[nH]c(CNc3nc(N4CCOCC4)nc4c3ncn4-c3ccsc3)nc12
binding vs control (CDK15; binding, competition with immobilised ligand; 10 µM): 47%

Nc1ncc(-c2nc(N3CCOCC3)nc(N3CCOCC3)n2)c(C(F)F)n1
remaining binding (WNK1; binding, competition with immobilised ligand; 10 µM): 57%

COc1ncccc1-c1cnn2ccc(N3CCN(C(=O)OC(C)C)CC3)nc12
remaining binding (WNK1; binding, competition with immobilised ligand; 1 µM): 74%

CC(C)[C@H](NC(=O)OCc1ccccc1)C(=O)N[C@@H](CCCN=C(N)N)C(=O)N1CCC[C@H]1C(=O)N[C@@H](CCCN=C(N)N)C(=O)CF
inhibition (MALT1; enzyme activity, inhibitor; 10 nM): 56%

Cc1nn(C)cc1-c1nc2c(N3CCN(Cc4ccc(Cl)cc4)CC3)c(Cl)cnc2[nH]1
remaining binding (Phosphatidylinositol 4-phosphate 3-kinase C2 domain-containing subunit beta (PIK3C2B, Homo sapiens, UniProt O00750); binding, competition with immobilised ligand; 1 µM): 100%

CN(CCN1CCC(OC(=O)Nc2ccccc2-c2ccccc2)CC1)C(=O)c1ccc(CN2CCC(C(N)=O)CC2)cc1
inhibition (Endothelin-1 receptor (EDNRA, Homo sapiens, UniProt P25101); ligand displacement, radioligand; 1 µM): 23%

CCN(CC)CCCC[C@H](NC(=O)[C@H](CC(C)C)NC(=O)[C@H](C)NC(=O)[C@H](Cc1ccccc1)NC(=O)c1ccc(C(C)(C)C)cc1)C(=O)N[C@@H](CO)C(=O)OC
ΔTm (ATPase family AAA domain-containing protein 2B (ATAD2B, Homo sapiens, UniProt Q9ULI0); thermal stability, DSF; 25 µM): 0 °C

Fc1cccc(-n2cnc3c(NCc4nc5c(F)c(F)ccc5[nH]4)nc(N4CCOCC4)nc32)c1
binding vs control (CDK15; binding, competition with immobilised ligand; 10 µM): 20%

CCCCCn1nc(C(=O)N[C@H](C(N)=O)C(C)C)c2ccccc21
Emax (Cannabinoid receptor 1 (CNR1, Homo sapiens, UniProt P21554); calcium signal, agonist, fluorescence): 116%

CN(C)C(=O)COC(=O)Cc1ccc(OC(=O)c2ccc(NC(=N)N)cc2)cc1
inhibition (MALT1; enzyme activity, inhibitor; 10 µM): 48%

COc1cc(Cl)c(C(=O)N[C@@H](CN[C@H]2CC[C@@H](N)CC2)Cc2ccc(C#N)cc2)cc1-c1ccc(CN[C@H](C)c2ccc(C)cc2)o1
remaining activity (Serine/threonine-protein kinase Nek3 (NEK3, Homo sapiens, UniProt P51956); enzyme activity, inhibitor; 1 µM): 107%

[H]/N=C(/N)c1ccc(NCc2nc3cc(C(=O)N(CCC(=O)O)c4ccccn4)ccc3n2C)cc1
inhibition (Vitamin K-dependent protein C (PROC, Homo sapiens, UniProt P04070); enzyme activity, inhibitor; 0.2 µM): 16%

C[C@@H](NC(=O)[C@@H](N)Cc1ccc(O)cc1)C(=O)N[C@@H](Cc1ccccc1)C(=O)NCC(=O)N[C@@H](Cc1ccc(O)cc1)C(=O)N1CCC[C@H]1C(=O)N[C@@H](CCCCN)C(=O)N[C@@H](CSC1CC(=O)N(CCCCCNC(=O)c2ccc(C3=c4cc5c(cc4Oc4cc6c(cc43)C(CS(=O)(=O)[O-])=CC(C)(C)N6C)=[N+](C)C(C)(C)C=C5CS(=O)(=O)O)c(C(=O)O)c2)C1=O)C(N)=O (stereo partly shown)
koff (Mu-type opioid receptor (Oprm1, Mus musculus, UniProt P42866); binding): 0.068 s⁻¹
